≈ marks a conversion by molar mass, not a printed value.
What was measured:
Sporothrix schenckii = assay: In vitro antifungal activity against Sporothrix schenck ii expressed as MIC (mg/L); type: functional
Method in brief: (§1)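 Fungi were grown on Kimmig agar (30 °C, 21 days) and harvested with a spatula. They were tested in glass tubes of Sabouraud's dextrose broth (pH 6.5) containing DMSO-dissolved compound serially diluted in medium. After 7 days at 30 °C, MIC was read as the lowest concentration with no macroscopically visible growth.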

Trichophyton benhamiae = assay: In vitro antifungal activity against Trichophyton mentagrophytes expressed as MIC (mg/L); type: functional, Arthroderma benhamiae; method in brief: as §1
Microsporum canis = assay: In vitro antifungal activity against Microsporum canis expressed as MIC (mg/L); type: functional; method in brief: as §1
Candida albicans [1] = assay: In vitro antifungal activity against Candida albicans delta124 expressed as MIC (mg/L); type: functional
Method in brief: (§2)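 Tube broth dilution in malt extract broth (pH 4.8). Blastospores came from yeast nitrogen base cultures shaken at 37 °C for about 30 h. Compounds in DMSO were serially diluted in the broth. After 48 h at 30 °C, MIC was taken as the lowest concentration without macroscopically detectable growth.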

Candida parapsilosis = assay: In vitro antifungal activity against Candida parapsilosis delta39 expressed as MIC (mg/L); type: functional; conditions: Lodderomyces parapsilosis; method in brief: as §2
Candida albicans [2] = assay: In vitro antifungal activity against Candida albicans delta9 expressed as MIC (mg/L); type: functional; method in brief: as §2
Aspergillus fumigatus = assay: In vitro antifungal activity against Aspergillus fumigatus expressed as MIC (mg/L); type: functional
Method in brief: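 Broth dilution in glass tubes with Sabouraud's dextrose broth (pH 6.5). Inoculum was filamentous growth scraped from Kimmig agar cultures (30 °C, 21 days). Compounds were dissolved in DMSO and serially diluted in medium. Tubes were incubated 72 h at 30 °C. MIC is the lowest concentration with no macroscopically visible growth.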

Cavia porcellus [3] = assay: Percent mycological cure in guinea pig skin candidosis model (topical treatment twice daily for 5 days starting 3 days after inoculation) using 2% solution (ED50=1.32%); type: functional
Cavia porcellus [4] = assay: In vivo inhibition in guinea pig trichophytosis model; type: functional
Cavia porcellus [5] = assay: Percent mycological cure at a dose of 8 mg/kg per day in guinea pig trichophytosis model (treatment once daily for 9 days starting on the day of inoculation); type: functional

Structure (SMILES) | MIC (Sporothrix schenckii) [µg/mL] | MIC (Trichophyton benhamiae) [µg/mL] | MIC (Microsporum canis) [µg/mL] | MIC (Candida albicans [1]) [µg/mL] | MIC (Candida parapsilosis) [µg/mL] | MIC (Candida albicans [2]) [µg/mL] | MIC (Aspergillus fumigatus) [µg/mL] | Cure (Cavia porcellus [3]) [%] | ED50 (Cavia porcellus [4]) [mg/kg/day] | Cure (Cavia porcellus [5]) [%]
C=C(c1ccccc1)c1ccc(CN(C)Cc2cccc3ccccc23)cc1 | 1.56 (≈ 4.29 µM) | 0.01 (≈ 0.0275 µM) | 0.01 (≈ 0.0275 µM) | > 200 | 0.8 (≈ 2.2 µM) | > 200 | > 200 | – | – | –
CN(Cc1ccc(-c2ccccc2)cc1)Cc1cccc2ccccc12 | > 200 | 10 (≈ 29.6 µM) | > 200 | > 200 | > 200 | > 200 | > 200 | – | – | –
CN(Cc1ccc(C2(c3ccccc3)CC2)cc1)Cc1cccc2ccccc12 | 0.1 (≈ 0.265 µM) | 0.006 (≈ 0.0159 µM) | 0.003 (≈ 0.00795 µM) | 3.13 (≈ 8.29 µM) | 0.1 (≈ 0.265 µM) | 1.56 (≈ 4.13 µM) | 1.56 (≈ 4.13 µM) | – | – | –
CN(Cc1ccc(/C=C/c2ccccc2)cc1)Cc1cccc2ccccc12 | > 200 | 0.1 (≈ 0.275 µM) | 0.01 (≈ 0.0275 µM) | > 200 | > 200 | > 200 | > 200 | – | – | –
CN(Cc1ccc(C(C)(C)c2ccccc2)cc1)Cc1cccc2ccccc12 | 0.2 (≈ 0.527 µM) | 0.006 (≈ 0.0158 µM) | 0.003 (≈ 0.0079 µM) | 1.56 (≈ 4.11 µM) | 0.1 (≈ 0.263 µM) | 0.8 (≈ 2.11 µM) | 0.1 (≈ 0.263 µM) | 90 | 4.6 | 100
CN(Cc1ccc(Nc2ccccc2)cc1)Cc1cccc2ccccc12 | > 200 | > 100 | > 100 | > 200 | > 200 | > 200 | > 200 | – | – | –
CN(Cc1ccc(C(C)(C)C)cc1)Cc1cccc2ccccc12 [BUTENAFINE] | 0.2 (≈ 0.63 µM) | 0.006 (≈ 0.0189 µM) | 0.01 (≈ 0.0315 µM) | 25 (≈ 78.7 µM) | 0.8 (≈ 2.52 µM) | 12.5 (≈ 39.4 µM) | 0.4 (≈ 1.26 µM) | – | – | –
COC1=CC(=O)C[C@@H](C)[C@]12Oc1c(Cl)c(OC)cc(OC)c1C2=O [GRISEOFULVIN] | – | – | – | – | – | – | – | – | 40.7 | –
CC(=O)N1CCN(c2ccc(OCC3COC(Cn4ccnc4)(c4ccc(Cl)cc4Cl)O3)cc2)CC1 (configuration not stated) [KETOCONAZOLE] | – | – | – | – | – | – | – | – | 50.8 | –
CN(C/C=C/C#CC(C)(C)C)Cc1cccc2ccccc12 [TERBINAFINE] | 0.4 (≈ 1.37 µM) | 0.003 (≈ 0.0103 µM) | 0.006 (≈ 0.0206 µM) | 25 (≈ 85.8 µM) | 0.8 (≈ 2.75 µM) | 6.25 (≈ 21.4 µM) | 0.8 (≈ 2.75 µM) | – | – | –

Second part, led by results:

MIC (Sporothrix schenckii) [µg/mL] | MIC (Trichophyton benhamiae) [µg/mL] | MIC (Microsporum canis) [µg/mL] | MIC (Candida albicans [1]) [µg/mL] | MIC (Candida parapsilosis) [µg/mL] | MIC (Candida albicans [2]) [µg/mL] | MIC (Aspergillus fumigatus) [µg/mL] | Structure (SMILES) | Cure (Cavia porcellus [3]) [%] | ED50 (Cavia porcellus [4]) [mg/kg/day] | Cure (Cavia porcellus [5]) [%]
3.13 (≈ 8.23 µM) | 0.006 (≈ 0.0158 µM) | 0.006 (≈ 0.0158 µM) | > 200 | 3.13 (≈ 8.23 µM) | > 200 | > 200 | CCN(c1ccccc1)c1ccc(CN(C)Cc2cccc3ccccc23)cc1 | – | – | –
0.2 (≈ 0.519 µM) | 0.003 (≈ 0.00778 µM) | 0.003 (≈ 0.00778 µM) | 0.8 (≈ 2.07 µM) | 0.05 (≈ 0.13 µM) | 0.4 (≈ 1.04 µM) | 0.1 (≈ 0.259 µM) | CN(Cc1ccc(C(C)(C)c2ccccc2)cc1)Cc1cccc2ccsc12 | – | – | –
> 200 | 0.4 (≈ 1.13 µM) | 0.8 (≈ 2.26 µM) | > 200 | > 200 | > 200 | > 200 | CN(Cc1ccc(Oc2ccccc2)cc1)Cc1cccc2ccccc12 | – | – | –
> 200 | 0.05 (≈ 0.137 µM) | 0.1 (≈ 0.274 µM) | > 200 | 50 (≈ 137 µM) | > 200 | > 200 | CN(Cc1ccc(C(=O)c2ccccc2)cc1)Cc1cccc2ccccc12 | – | – | –
0.8 (≈ 1.9 µM) | 0.02 (≈ 0.0476 µM) | 0.02 (≈ 0.0476 µM) | 1.56 (≈ 3.71 µM) | 0.1 (≈ 0.238 µM) | 1.56 (≈ 3.71 µM) | 0.2 (≈ 0.476 µM) | CN(Cc1ccc(C(C)(C)c2ccccc2)cc1)Cc1cccc2c(Cl)csc12 | – | – | –
> 200 | 0.8 (≈ 2.03 µM) | 3.13 (≈ 7.93 µM) | > 200 | > 200 | > 200 | > 200 | CC(=O)N(c1ccccc1)c1ccc(CN(C)Cc2cccc3ccccc23)cc1 | – | – | –
0.4 (≈ 1.02 µM) | 0.1 (≈ 0.254 µM) | 0.1 (≈ 0.254 µM) | 6.25 (≈ 15.9 µM) | 0.1 (≈ 0.254 µM) | 6.25 (≈ 15.9 µM) | 12.5 (≈ 31.8 µM) | Cc1ccc(C(C)(C)c2ccc(CN(C)Cc3cccc4ccccc34)cc2)cc1 | – | – | –
1.56 (≈ 4.44 µM) | 0.05 (≈ 0.142 µM) | 0.05 (≈ 0.142 µM) | > 100 | 6.25 (≈ 17.8 µM) | 50 (≈ 142 µM) | > 100 | CN(Cc1ccc(Cc2ccccc2)cc1)Cc1cccc2ccccc12 | – | – | –

Reference: ChEMBL document CHEMBL1126744, “Synthesis and structure-activity relationships of phenyl-substituted benzylamine antimycotics: a novel benzylbenzylamine antifungal agent for systemic treatment” (1993)
